Activity calls are given as the source filed them. No cut-off for these calls is given here.

Assay [1] addresses T1, Oxysterols receptor LXR-alpha (Homo sapiens) (UniProt Q13133).
T1 sequence (whole entry): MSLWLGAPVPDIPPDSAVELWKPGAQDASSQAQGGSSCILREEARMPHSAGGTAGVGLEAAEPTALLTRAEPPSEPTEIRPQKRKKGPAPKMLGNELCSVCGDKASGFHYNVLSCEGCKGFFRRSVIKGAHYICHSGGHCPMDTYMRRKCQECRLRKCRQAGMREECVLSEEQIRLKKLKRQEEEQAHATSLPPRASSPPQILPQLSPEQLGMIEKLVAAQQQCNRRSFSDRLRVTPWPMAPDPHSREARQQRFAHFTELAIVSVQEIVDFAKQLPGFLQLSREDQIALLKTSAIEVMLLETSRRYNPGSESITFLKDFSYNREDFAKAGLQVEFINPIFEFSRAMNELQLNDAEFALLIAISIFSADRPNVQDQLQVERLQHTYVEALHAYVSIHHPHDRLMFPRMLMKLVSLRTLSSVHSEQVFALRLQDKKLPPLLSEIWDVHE
The assay is described as follows: Antagonist activity at recombinant LXRalpha LBD expressed in HEK293T cells co-expressing GAL4 DBD assessed as inhibition of TO901317-induced transactivation at 20 uM by luciferase reporter gene assay. It is filed as functional, cell-based. As to conditions: HEK-293T. In outline:
(§1)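 One-hybrid assay in HEK293T cells cotransfected with a Gal4 DBD–NR-LBD fusion (RXRα, LXRα, GR, PR, PPARδ or PPARγ) plus UAS-TK-Luc reporter. Compound was 20 μM, given alone or with agonist: 9cRA 0.1 μM (RXRα), TO901317 0.5 μM (LXRα), dexamethasone 50 nM (GR), progesterone 100 nM (PR), GW1516 10 μM (PPARδ), rosiglitazone 10 μM (PPARγ). Luciferase read-out; three independent experiments.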
(In general: A reporter such as luciferase makes a cellular process visible.)

For assay [2], the target named is T2, Retinoic acid receptor RXR-alpha (Homo sapiens) (UniProt P19793).
T2 sequence (whole entry): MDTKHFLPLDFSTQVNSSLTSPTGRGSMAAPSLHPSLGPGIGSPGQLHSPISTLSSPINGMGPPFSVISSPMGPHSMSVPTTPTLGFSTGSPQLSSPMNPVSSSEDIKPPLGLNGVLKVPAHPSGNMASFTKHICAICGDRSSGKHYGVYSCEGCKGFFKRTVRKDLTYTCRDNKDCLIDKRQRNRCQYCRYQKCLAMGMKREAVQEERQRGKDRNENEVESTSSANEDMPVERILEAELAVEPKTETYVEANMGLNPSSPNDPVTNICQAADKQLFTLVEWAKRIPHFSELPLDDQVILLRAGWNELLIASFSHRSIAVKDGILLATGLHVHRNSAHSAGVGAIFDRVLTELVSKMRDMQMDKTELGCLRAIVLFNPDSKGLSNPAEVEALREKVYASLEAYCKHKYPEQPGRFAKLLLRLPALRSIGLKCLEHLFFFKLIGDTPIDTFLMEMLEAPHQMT
In words: Antagonist activity at recombinant RXRalpha LBD expressed in HEK293T cells co-expressing GAL4 DBD assessed as inhibition of 9cRA-induced transactivation at 20 uM by luciferase reporter gene assay. As to conditions: HEK-293T. It is filed as functional, cell-based. The essentials: as §1

Assay [3] deals with T3, Peroxisome proliferator-activated receptor delta (Homo sapiens) (UniProt Q03181).
T3 sequence (whole entry): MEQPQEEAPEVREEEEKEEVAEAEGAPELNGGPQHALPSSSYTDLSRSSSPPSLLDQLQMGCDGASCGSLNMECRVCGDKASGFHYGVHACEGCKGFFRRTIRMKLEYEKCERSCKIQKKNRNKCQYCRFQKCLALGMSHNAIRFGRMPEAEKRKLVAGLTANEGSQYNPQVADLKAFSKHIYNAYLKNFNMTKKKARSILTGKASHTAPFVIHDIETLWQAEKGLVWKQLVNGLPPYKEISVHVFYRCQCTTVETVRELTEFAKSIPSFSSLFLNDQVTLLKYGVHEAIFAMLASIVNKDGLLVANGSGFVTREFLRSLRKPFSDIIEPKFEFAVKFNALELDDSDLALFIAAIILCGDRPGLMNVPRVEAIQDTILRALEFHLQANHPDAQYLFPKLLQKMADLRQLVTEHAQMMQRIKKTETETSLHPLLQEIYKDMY
The assay is described as follows: Agonist activity at recombinant PPARdelta LBD expressed in HEK293T cells co-expressing GAL4 DBD at 20 uM by transactivation assay. It counts as functional, cell-based. As to conditions: HEK-293T. In outline:
as §1

A short description of assay [4]: Binding affinity to FXRalphaLBD assessed as increase in thermal stability. The essentials: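 DSC with 2 mg/mL FXRαLBD in 20 mM Tris-HCl, 50 mM NaCl, pH 8.0, with DMSO or compound at a compound:protein ratio of 5:1, against the dialysis buffer as reference. Scan was 10–110 °C at 90 °C/h, giving Tm.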
In assay [5] the target is T4, Bile acid receptor (Homo sapiens) (UniProt Q96RI1).
T4 sequence (whole entry): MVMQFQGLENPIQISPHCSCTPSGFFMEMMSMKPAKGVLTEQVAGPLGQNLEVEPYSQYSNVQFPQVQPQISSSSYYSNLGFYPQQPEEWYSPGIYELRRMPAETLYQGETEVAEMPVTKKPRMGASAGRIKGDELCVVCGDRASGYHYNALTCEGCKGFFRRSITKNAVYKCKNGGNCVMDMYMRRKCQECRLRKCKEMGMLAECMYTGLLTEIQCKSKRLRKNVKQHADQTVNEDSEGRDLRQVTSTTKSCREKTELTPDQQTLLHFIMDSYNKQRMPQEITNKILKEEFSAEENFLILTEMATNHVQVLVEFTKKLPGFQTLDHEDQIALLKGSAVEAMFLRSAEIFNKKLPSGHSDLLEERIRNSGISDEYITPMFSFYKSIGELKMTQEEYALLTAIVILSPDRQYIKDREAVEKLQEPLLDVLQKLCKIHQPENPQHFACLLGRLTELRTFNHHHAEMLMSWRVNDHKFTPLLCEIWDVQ
The assay is described as follows: Antagonist activity at human FXR in human HepG2 cells assessed as inhibition of CDCA induced decrease of Cyp7A1 gene expression at 5 to 40 uM after 24 hrs by RT-PCR analysis. It is filed as functional, cell-based. The essentials: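 HepG2 cells in 6-well plates were treated with varied concentrations of compound, with or without 100 μM CDCA, for 24 h. Total RNA was taken with TRIzol and cDNA made by reverse transcription. Cyp7A1, SHP, BSEP and SREBP1c mRNA were measured by quantitative RT-PCR and normalized to β-actin. Three independent experiments.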

The target in assay [6] is T4, Bile acid receptor (Homo sapiens). In words: Antagonist activity at human FXR in human HepG2 cells assessed as reduction in triglyceride level after 24 hrs. It is filed as functional, cell-based. The essentials:
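HepG2 cells were serum-starved overnight in FBS-free DMEM, then given DMSO or compound for 24 h in serum-free DMEM. Cells were lysed in RIPA buffer, sonicated on ice and centrifuged at 12000 rpm, 4 °C. Triglyceride and total cholesterol in the cleared lysate were measured by kits, with total protein by BCA. At least three experiments.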

Assay [7] addresses T3, Peroxisome proliferator-activated receptor delta (Homo sapiens). In words: Antagonist activity at recombinant PPARdelta LBD expressed in HEK293T cells co-expressing GAL4 DBD assessed as inhibition of GW1516-induced transactivation at 20 uM by luciferase reporter gene assay. It counts as functional, cell-based. As to conditions: HEK-293T. In outline:
as §1

For the compound `COc1cc(/C=C2\C(=O)N(c3cccc([N+](=O)[O-])c3)N=C2c2ccccc2)ccc1O`, the inhibition entry in assay [1], in assay [2] and in assay [7] was “inactive” throughout. Further, in assay [3], the outcome was inactive. Also, the Tm in assay [4] came out at 58.7 °C. The inhibition entry in assay [5] was “Active”. The inhibition result in assay [6] was “Dose-dependent effect”.

For the origin of these results see ChEMBL document CHEMBL2169822, “Discovery and optimization of 1,3,4-trisubstituted-pyrazolone derivatives as novel, potent, and nonsteroidal farnesoid X receptor (FXR) selective antagonists” (J Med Chem, 2012).
